Experiments:
[1] = molecular target: T1, von Hippel-Lindau disease tumor suppressor/Serine/threonine-protein kinase TBK1 (Homo sapiens, UniProt Q9UHD2+P40337); assay: Induction of VHL-mediated TBK1 degradation in human Panc02.13 cells after 16 hrs by Western blot method relative to control; format: cell-based
Summary of the method: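 Panc02.13 cells grown in RPMI-1640 with 15% FBS and 10 units/mL human recombinant insulin, exposed to compound for 16 h. For phospho-IRF3 read-out, TLR3 agonist Poly I:C added for the final 3 h. Cells lysed in RIPA buffer with protease/phosphatase inhibitors, lysates clarified at 16,000g, run on SDS-PAGE and immunoblotted for TBK1, pIRF3 and GAPDH.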
Target sequence in this assay (P40337 whole entry, looked up, one chain of several): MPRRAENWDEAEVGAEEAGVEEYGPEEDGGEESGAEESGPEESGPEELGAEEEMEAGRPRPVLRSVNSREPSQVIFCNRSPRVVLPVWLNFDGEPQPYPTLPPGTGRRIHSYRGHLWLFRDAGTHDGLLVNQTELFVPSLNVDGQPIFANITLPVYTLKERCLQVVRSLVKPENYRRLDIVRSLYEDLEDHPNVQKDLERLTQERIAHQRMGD

[2] = molecular target: T1, von Hippel-Lindau disease tumor suppressor/Serine/threonine-protein kinase TBK1; assay: Induction of VHL-mediated TBK1 degradation in human Panc02.13 cells after 16 hrs by Western blot method; format: cell-based
Summary of the method: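 For phospho-IRF3 read-out, TLR3 agonist Poly I:C added for the final 3 h. Cells lysed in RIPA buffer with protease/phosphatase inhibitors, lysates clarified at 16,000g, run on SDS-PAGE and immunoblotted for TBK1, pIRF3 and GAPDH.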
Target sequence in this assay (P40337 whole entry, one chain of several): as the sequence (P40337 whole entry, looked up, one chain of several) above

[3] = molecular target: T2, Serine/threonine-protein kinase TBK1 (Homo sapiens, UniProt Q9UHD2); assay: Binding affinity to human full length wild-type TBK1 expressed in mammalian expression system
T2 sequence (Q9UHD2 whole entry): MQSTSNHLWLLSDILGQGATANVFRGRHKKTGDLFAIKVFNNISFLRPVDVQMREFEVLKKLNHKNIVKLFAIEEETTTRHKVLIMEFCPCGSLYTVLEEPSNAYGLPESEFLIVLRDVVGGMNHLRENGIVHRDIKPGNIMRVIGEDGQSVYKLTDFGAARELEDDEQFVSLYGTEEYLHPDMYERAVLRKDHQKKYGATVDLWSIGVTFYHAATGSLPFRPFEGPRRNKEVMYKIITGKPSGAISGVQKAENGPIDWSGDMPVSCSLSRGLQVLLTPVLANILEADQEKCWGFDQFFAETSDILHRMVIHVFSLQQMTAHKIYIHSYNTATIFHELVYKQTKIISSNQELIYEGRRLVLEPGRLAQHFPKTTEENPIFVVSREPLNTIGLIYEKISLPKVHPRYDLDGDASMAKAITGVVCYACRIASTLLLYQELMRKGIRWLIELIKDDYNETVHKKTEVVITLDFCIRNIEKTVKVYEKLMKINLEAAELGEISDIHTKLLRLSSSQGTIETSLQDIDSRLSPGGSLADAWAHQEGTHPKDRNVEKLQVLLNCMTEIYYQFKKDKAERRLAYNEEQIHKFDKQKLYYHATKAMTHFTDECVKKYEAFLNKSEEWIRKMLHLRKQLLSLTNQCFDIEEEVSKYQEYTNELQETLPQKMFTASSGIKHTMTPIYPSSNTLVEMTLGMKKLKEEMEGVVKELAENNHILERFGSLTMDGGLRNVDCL

[4] = molecular target: von Hippel-Lindau disease tumor suppressor/Elongin-C/Elongin-B/HIF1A (Homo sapiens, UniProt P40337+Q15369+Q15370+Q16665); assay: Inhibition of His-tagged VHL/elongin B/elongin C (unknown origin) interaction with HIF1alpha preincubated for 10 mins followed by fluorescin labelled HIF1alpha peptide addition measured after 2 hrs by fluorescence polarization assay; format: protein-complex assay
Sequence of von Hippel-Lindau disease tumor suppressor/Elongin-C/Elongin-B/HIF1A (P40337 whole entry, looked up): as the sequence (P40337 whole entry, looked up, one chain of several) above
Sequence of von Hippel-Lindau disease tumor suppressor/Elongin-C/Elongin-B/HIF1A (Q15369 whole entry, looked up): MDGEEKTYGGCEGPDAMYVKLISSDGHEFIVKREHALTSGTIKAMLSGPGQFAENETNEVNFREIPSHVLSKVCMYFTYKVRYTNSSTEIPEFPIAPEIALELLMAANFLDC
Sequence of von Hippel-Lindau disease tumor suppressor/Elongin-C/Elongin-B/HIF1A (Q15370 whole entry, looked up): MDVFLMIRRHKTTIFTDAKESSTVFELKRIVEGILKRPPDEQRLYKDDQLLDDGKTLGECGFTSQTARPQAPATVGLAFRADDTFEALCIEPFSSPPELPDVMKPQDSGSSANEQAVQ
Sequence of von Hippel-Lindau disease tumor suppressor/Elongin-C/Elongin-B/HIF1A (Q16665 whole entry, looked up): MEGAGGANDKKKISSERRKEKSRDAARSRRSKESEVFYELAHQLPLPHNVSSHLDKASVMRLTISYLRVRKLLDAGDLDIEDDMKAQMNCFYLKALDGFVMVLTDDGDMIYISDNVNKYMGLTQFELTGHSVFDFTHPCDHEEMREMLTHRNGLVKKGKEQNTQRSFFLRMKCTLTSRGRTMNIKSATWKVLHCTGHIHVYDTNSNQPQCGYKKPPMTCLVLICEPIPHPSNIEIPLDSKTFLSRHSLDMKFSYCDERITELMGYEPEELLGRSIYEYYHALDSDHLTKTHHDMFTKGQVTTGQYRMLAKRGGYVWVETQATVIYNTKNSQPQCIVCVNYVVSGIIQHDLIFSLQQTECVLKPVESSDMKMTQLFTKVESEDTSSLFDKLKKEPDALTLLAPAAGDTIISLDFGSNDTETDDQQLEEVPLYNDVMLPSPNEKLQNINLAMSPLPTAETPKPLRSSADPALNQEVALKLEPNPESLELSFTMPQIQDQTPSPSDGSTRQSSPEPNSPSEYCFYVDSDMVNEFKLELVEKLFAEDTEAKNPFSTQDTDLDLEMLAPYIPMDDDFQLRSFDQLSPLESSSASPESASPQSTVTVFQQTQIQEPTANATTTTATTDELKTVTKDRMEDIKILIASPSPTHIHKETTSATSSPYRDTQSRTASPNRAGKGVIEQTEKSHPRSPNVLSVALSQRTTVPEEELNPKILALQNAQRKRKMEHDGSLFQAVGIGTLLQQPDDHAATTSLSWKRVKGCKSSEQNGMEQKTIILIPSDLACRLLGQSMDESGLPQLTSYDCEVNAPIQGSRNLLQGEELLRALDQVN
Summary of the method: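 VHL coexpressed and copurified with Elongin B and C (VCB). Compound preincubated 10 min with VHL in 50 mM Tris pH 7.5, 200 mM NaCl, 2 mM DTT, 1% DMSO. Polarization converted to percent binding against control wells; IC50 from four-parameter fit.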

SMILES: Cc1ncsc1-c1ccc(CNC(=O)[C@@H]2C[C@@H](O)CN2C(=O)[C@@H](NC(=O)COCCOCCOCCOCCOCCOc2ccc(Nc3ncc(Br)c(NCCCN(C)C(=O)C4CCC4)n3)cc2)C(C)(C)C)cc1
- Emax [1]: 96%
- DC50 [2]: 29 nM

SMILES: Cc1ncsc1-c1ccc(CNC(=O)[C@@H]2C[C@@H](O)CN2C(=O)[C@@H](NC(=O)COCCCOCCCCOCCCOc2ccc(Nc3ncc(I)c(NCCCN(C)C(=O)C4CCC4)n3)cc2)C(C)(C)C)cc1
- Kd [3]: 4 nM
- Emax [1]: 96%
- DC50 [2]: 3 nM

SMILES: Cc1ncsc1-c1ccc(CNC(=O)[C@@H]2C[C@@H](O)CN2C(=O)[C@@H](NC(=O)COCCOCCOCCOc2ccc(Nc3ncc(Br)c(NCCCN(C)C(=O)C4CCC4)n3)cc2)C(C)(C)C)cc1
- DC50 [2]: > 1000 nM

SMILES: Cc1cnc(Nc2ccc(OCCCOCCCCOCCCOCC(=O)N[C@H](C(=O)N3C[C@H](O)C[C@H]3C(=O)NCc3ccc(-c4scnc4C)cc3)C(C)(C)C)cc2)nc1NCCCN(C)C(=O)C1CCC1
- Kd [3]: 270 nM
- Emax [1]: 89%
- DC50 [2]: 92 nM

SMILES: Cc1ncsc1-c1ccc(CNC(=O)[C@@H]2C[C@@H](O)CN2C(=O)[C@@H](NC(=O)COCCOCCCCOCCCCOCCOc2ccc(Nc3ncc(Br)c(NCCCN(C)C(=O)C4CCC4)n3)cc2)C(C)(C)C)cc1
- Emax [1]: 96%
- DC50 [2]: 6 nM

SMILES: Cc1ncsc1-c1ccc(CNC(=O)[C@@H]2C[C@@H](O)CN2C(=O)[C@@H](NC(=O)COCCCOCCCCOCCCOc2ccc(Nc3nccc(NCCCN(C)C(=O)C4CCC4)n3)cc2)C(C)(C)C)cc1
- Kd [3]: 725 nM
- DC50 [2]: > 1000 nM

SMILES: Cc1ncsc1-c1ccc(CNC(=O)[C@@H]2C[C@@H](O)CN2C(=O)[C@@H](NC(=O)COCCCOCCCOc2ccc(Nc3ncc(Br)c(NCCCN(C)C(=O)C4CCC4)n3)cc2)C(C)(C)C)cc1
- DC50 [2]: > 1000 nM

SMILES: CCC[C@H](NC(=O)COCCCOCCCCOCCCOc1ccc(Nc2ncc(Br)c(NCCCN(C)C(=O)C3CCC3)n2)cc1)C(=O)N1C[C@H](O)C[C@H]1C(=O)NCc1ccc(-c2scnc2C)cc1
- Emax [1]: 75%
- DC50 [2]: 288 nM
- IC50 [4]: 16000 nM

SMILES: Cc1ncsc1-c1ccc(CNC(=O)[C@@H]2C[C@@H](O)CN2C(=O)CNC(=O)COCCCOCCCCOCCCOc2ccc(Nc3ncc(Br)c(NCCCN(C)C(=O)C4CCC4)n3)cc2)cc1
- Emax [1]: 0%
- DC50 [2]: > 1000 nM
- IC50 [4]: > 100000 nM

SMILES: Cc1ncsc1-c1ccc(CNC(=O)[C@@H]2C[C@@H](O)CN2C(=O)[C@@H](NC(=O)CCCCCOCCCCOCCCCOc2ccc(Nc3ncc(Br)c(NCCCN(C)C(=O)C4CCC4)n3)cc2)C(C)(C)C)cc1
- Emax [1]: 90%
- DC50 [2]: 95 nM

SMILES: Cc1ncsc1-c1ccc(CNC(=O)[C@@H]2C[C@@H](O)CN2C(=O)[C@@H](NC(=O)COCCCOCCCCOCCCOc2ccc(Nc3ncc(C(F)(F)F)c(NCCCN(C)C(=O)C4CCC4)n3)cc2)C(C)(C)C)cc1
- Kd [3]: 13 nM
- Emax [1]: 96%
- DC50 [2]: 29 nM

SMILES: Cc1ncsc1-c1ccc(CNC(=O)[C@@H]2C[C@@H](O)CN2C(=O)[C@@H](NC(=O)COCCOCCOCCOCCOc2ccc(Nc3ncc(Br)c(NCCCN(C)C(=O)C4CCC4)n3)cc2)C(C)(C)C)cc1
- Emax [1]: 92%
- DC50 [2]: 103 nM

SMILES: Cc1ncsc1-c1ccc(CNC(=O)[C@@H]2C[C@@H](O)CN2C(=O)[C@@H](NC(=O)COCCCOCCCCOCCCOc2ccc(Nc3ncc(Br)c(NCCCN(C)C(=O)C4CCC4)n3)cc2)C(C)C)cc1
- Emax [1]: 88%
- DC50 [2]: 44 nM
- IC50 [4]: 5500 nM

SMILES: Cc1ncsc1-c1ccc(CNC(=O)[C@@H]2C[C@@H](O)CN2C(=O)[C@@H](NC(=O)CCCCCOCCOc2ccc(Nc3ncc(Br)c(NCCCN(C)C(=O)C4CCC4)n3)cc2)C(C)(C)C)cc1
- DC50 [2]: > 1000 nM

SMILES: Cc1ncsc1-c1ccc(CNC(=O)[C@@H]2C[C@@H](O)CN2C(=O)[C@@H](NC(=O)COCCCOCCCCOCCCOc2ccc(Nc3ncc(C4CCC4)c(NCCCN(C)C(=O)C4CCC4)n3)cc2)C(C)(C)C)cc1
- Kd [3]: 1040 nM
- Emax [1]: 70%
- DC50 [2]: 544 nM

SMILES: CCc1cnc(Nc2ccc(OCCCOCCCCOCCCOCC(=O)N[C@H](C(=O)N3C[C@H](O)C[C@H]3C(=O)NCc3ccc(-c4scnc4C)cc3)C(C)(C)C)cc2)nc1NCCCN(C)C(=O)C1CCC1
- Kd [3]: 275 nM
- Emax [1]: 77%
- DC50 [2]: 121 nM

SMILES: Cc1ncsc1-c1ccc(CNC(=O)[C@@H]2C[C@@H](O)CN2C(=O)[C@@H](NC(=O)COCCCOCCCCOCCCOc2ccc(Nc3ncc(Cl)c(NCCCN(C)C(=O)C4CCC4)n3)cc2)C(C)(C)C)cc1
- Kd [3]: 10.4 nM
- Emax [1]: 96%
- DC50 [2]: 10 nM

SMILES: Cc1ncsc1-c1ccc(CNC(=O)[C@@H]2C[C@@H](O)CN2C(=O)[C@@H](NC(=O)COCCCCOc2ccc(Nc3ncc(Br)c(NCCCN(C)C(=O)C4CCC4)n3)cc2)C(C)(C)C)cc1
- DC50 [2]: > 1000 nM

SMILES: Cc1ncsc1-c1ccc(CNC(=O)[C@@H]2C[C@@H](O)CN2C(=O)[C@@H](NC(=O)COCCCOCCCCOCCCOc2ccc(Nc3ncc(C4CC4)c(NCCCN(C)C(=O)C4CCC4)n3)cc2)C(C)(C)C)cc1
- Kd [3]: 245 nM
- Emax [1]: 96%
- DC50 [2]: 65 nM

SMILES: Cc1ncsc1-c1ccc(CNC(=O)[C@@H]2C[C@@H](O)CN2C(=O)[C@@H](NC(=O)COCCCCCOCCCCOCCCCOCCCCOCCCCCOc2ccc(Nc3ncc(Br)c(NCCCN(C)C(=O)C4CCC4)n3)cc2)C(C)(C)C)cc1
- Emax [1]: 76%
- DC50 [2]: 292 nM

SMILES: Cc1ncsc1-c1ccc(CNC(=O)[C@@H]2C[C@@H](O)CN2C(=O)[C@H](C)NC(=O)COCCCOCCCCOCCCOc2ccc(Nc3ncc(Br)c(NCCCN(C)C(=O)C4CCC4)n3)cc2)cc1
- Emax [1]: 34%
- DC50 [2]: > 1000 nM
- IC50 [4]: 25000 nM

SMILES: Cc1ncsc1-c1ccc(CNC(=O)[C@@H]2C[C@@H](O)CN2C(=O)[C@@H](NC(=O)COCCCOCCCCOCCCOc2ccc(Nc3ncc(F)c(NCCCN(C)C(=O)C4CCC4)n3)cc2)C(C)(C)C)cc1
- Kd [3]: 104 nM
- Emax [1]: 74%
- DC50 [2]: 282 nM

SMILES: Cc1ncsc1-c1ccc(CNC(=O)[C@@H]2C[C@@H](O)CN2C(=O)[C@@H](NC(=O)CCOCCCOCCCOCCCOCCCOc2ccc(Nc3ncc(Br)c(NCCCN(C)C(=O)C4CCC4)n3)cc2)C(C)(C)C)cc1
- Emax [1]: 96%
- DC50 [2]: 25 nM

SMILES: Cc1ncsc1-c1ccc(CNC(=O)[C@@H]2C[C@@H](O)CN2C(=O)[C@@H](NC(=O)COCCCOCCCCCOc2ccc(Nc3ncc(Br)c(NCCCN(C)C(=O)C4CCC4)n3)cc2)C(C)(C)C)cc1
- Emax [1]: 79%
- DC50 [2]: 88 nM

SMILES: Cc1ncsc1-c1ccc(CNC(=O)[C@@H]2C[C@@H](O)CN2C(=O)[C@@H](NC(=O)COCCOCCOCCCCOc2ccc(Nc3ncc(Br)c(NCCCN(C)C(=O)C4CCC4)n3)cc2)C(C)(C)C)cc1
- Emax [1]: 86%
- DC50 [2]: 71 nM

SMILES: Cc1ncsc1-c1ccc(CNC(=O)[C@@H]2C[C@@H](O)CN2C(=O)[C@@H](NC(=O)COCCOCCOc2ccc(Nc3ncc(Br)c(NCCCN(C)C(=O)C4CCC4)n3)cc2)C(C)(C)C)cc1
- DC50 [2]: > 1000 nM

SMILES: CC[C@H](NC(=O)COCCCOCCCCOCCCOc1ccc(Nc2ncc(Br)c(NCCCN(C)C(=O)C3CCC3)n2)cc1)C(=O)N1C[C@H](O)C[C@H]1C(=O)NCc1ccc(-c2scnc2C)cc1
- Emax [1]: 71%
- DC50 [2]: 864 nM
- IC50 [4]: 9900 nM

SMILES: Cc1ncsc1-c1ccc(CNC(=O)[C@@H]2C[C@@H](O)CN2C(=O)[C@@H](NC(=O)COCCOCCOCCOCCOCCOCCOc2ccc(Nc3ncc(Br)c(NCCCN(C)C(=O)C4CCC4)n3)cc2)C(C)(C)C)cc1
- Emax [1]: 96%
- DC50 [2]: 34 nM

SMILES: C=Cc1cnc(Nc2ccc(OCCCOCCCCOCCCOCC(=O)N[C@H](C(=O)N3C[C@H](O)C[C@H]3C(=O)NCc3ccc(-c4scnc4C)cc3)C(C)(C)C)cc2)nc1NCCCN(C)C(=O)C1CCC1
- Kd [3]: 130 nM
- Emax [1]: 96%
- DC50 [2]: 48 nM

SMILES: Cc1ncsc1-c1ccc(CNC(=O)[C@@H]2C[C@@H](O)CN2C(=O)[C@@H](NC(=O)COCCOCCCCOCCCCOCCOCCOc2ccc(Nc3ncc(Br)c(NCCCN(C)C(=O)C4CCC4)n3)cc2)C(C)(C)C)cc1
- Emax [1]: 96%
- DC50 [2]: 3 nM
